The values that follow come from ChEMBL document CHEMBL1155883, “5-Alkyl-6-benzyl-2-(2-oxo-2-phenylethylsulfanyl)pyrimidin-4(3H)-ones, a series of anti-HIV-1 agents of the dihydro-alkoxy-benzyl-oxopyrimidine family with peculiar structure-activity relationship profile” (J Med Chem, 2008).

The subject of series [1] is Human immunodeficiency virus 1. The series can be described thus: Antiviral activity against HIV1 NL4-3 in human MT4 cells assessed as inhibition of virus-induced cytopathogenicity by MTT assay. The settings on record: Human immunodeficiency virus 1, NL4-3, MT4. The series is classed as functional, organism-based. The method in brief:
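MT-4 lymphoid cells infected with wild-type HIV-1 NL4-3 in the presence of a range of compound concentrations. Viable cells were counted by MTT colorimetric read-out at day 5 post-infection. EC50 is the concentration giving 50% protection from virus-induced cytopathic effect. Means ± SD from at least two or three experiments.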
In general terms: Cytopathic effects are the visible damage that an infection or toxin causes in cultured cells.

The nature of series [2]: Cytotoxicity against human MT4 cells by MTT assay. The format is cell-based. Put shortly: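 Mock-infected MT-4 cells were exposed to a range of compound concentrations. Viability was read by MTT at day 5. CC50 is the concentration that kills 50% of uninfected cells. The top concentration was limited by compound precipitation in culture medium. Means ± SD from at least two or three experiments.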

Series [3] is described as follows: Selectivity index, ratio of CC50 for human MT4 cells to EC50 for HIV1 NL4-3. The format is toxicity, cell-based. The settings on record: read-out: Ratio CC50/EC50. The method in brief: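 Computed as CC50/EC50. CC50 comes from MTT viability of mock-infected MT-4 cells and EC50 from MTT protection of NL4-3-infected MT-4 cells, both read at day 5.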
Series [4] concerns Human immunodeficiency virus 1. Briefly: Resistance index, ratio of ID50 for reverse transcriptase Y181I mutant to IC50 for wild-type HIV1 reverse transcriptase. Put shortly: (§1)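 Recombinant wt and K103N, L100I or Y181I HIV-1 RT (>95% pure), 2-4 nM. RNA-dependent DNA polymerase assay on 0.5 µg poly(rA)/oligo(dT) 10:1 (0.3 µM 3'-OH ends) with 10 µM [3H]-dTTP and 8% final DMSO. Aliquots taken every 2 min. Inhibitor range 0.2-5× ID50, fitted to a noncompetitive model. Fold resistance is mutant ID50 divided by wt ID50.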

Series [5] deals with Human immunodeficiency virus 1. Briefly: Antiviral activity against HIV1 isolates with reverse transcriptase K103N mutation in human MT4 cells assessed as inhibition of virus-induced cytopathogenicity by MTT assay. The format is functional, organism-based. The settings on record: Human immunodeficiency virus 1, MT4. The method in brief: (§2)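 MT-4 lymphoid cells infected with HIV-1 carrying RT K103N, Y181C or Y188L, in the presence of different drug concentrations. Viable cells counted at day 5 postinfection by MTT colorimetric assay. EC50 is the concentration that inhibits 50% of the HIV-induced cytopathic effect.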

Series [6] relates to Human immunodeficiency virus 1. Briefly: Antiviral activity against HIV1 isolates with reverse transcriptase Y181C mutation in human MT4 cells assessed as inhibition of virus-induced cytopathogenicity by MTT assay. The format is functional, organism-based. The settings on record: Human immunodeficiency virus 1, MT4. Put shortly:
as §2

Series [7] has as its target Human immunodeficiency virus type 1 reverse transcriptase (Human immunodeficiency virus 1) (UniProt Q72547).
Series [8] deals with Human immunodeficiency virus 1. The series can be described thus: Antiviral activity against HIV1 isolates with reverse transcriptase Y188L mutation in human MT4 cells assessed as inhibition of virus-induced cytopathogenicity by MTT assay. The format is functional, organism-based. The settings on record: Human immunodeficiency virus 1, MT4. Put shortly: as §2
Series [9] deals with Human immunodeficiency virus type 1 reverse transcriptase (Human immunodeficiency virus 1), Q72547 [L100I].
In series [10] the test system is Human immunodeficiency virus type 1 reverse transcriptase (Human immunodeficiency virus 1), Q72547 [Y181I].
Series [11] has as its system Human immunodeficiency virus type 1 reverse transcriptase (Human immunodeficiency virus 1), Q72547 [K103N].
Series [12] concerns Human immunodeficiency virus 1. Briefly: Resistance index, ratio of ID50 for reverse transcriptase L100I mutant to IC50 for wild-type HIV1 reverse transcriptase. Put shortly: as §1
Series [13] relates to Human immunodeficiency virus 1. Briefly: Resistance index, ratio of ID50 for reverse transcriptase K103N mutant to IC50 for wild-type HIV1 sreverse transcriptase. The method in brief: as §1
Series [14] relates to Human immunodeficiency virus 1. The series can be described thus: Resistance index, ratio of EC50 for drug-resistant HIV1 isolate with reverse transcriptase Y181C mutation to EC50 for wild type HIV1 NL4-3. The format is functional. The method in brief: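 Fold resistance is the EC50 against the K103N, Y181C or Y188L mutant strain divided by the EC50 against wt NL4-3. Each EC50 is from MT-4 cells infected in the presence of different drug concentrations, with viability read by MTT at day 5 postinfection.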

Each structure is given as a SMILES string.

`O=C(CSc1nc(Cc2c(F)cccc2Cl)cc(=O)[nH]1)c1ccccc1`: the half-maximal effective concentration (EC50) (usually the concentration at which the effect is half-maximal) is 1.26 µM in series [1], > 13 µM in [5], > 13 µM in [6] and > 13 µM in series [8]. Further, the CC50 (usually the concentration giving 50% cytotoxicity) in series [2] was > 13 µM. Besides, the selectivity ratio in series [3] is > 10. Further, the values for the Ratio in series [4], in series [12] and in [13] were 200, 750 and 1000, respectively. Moreover, the ID50 in [7] was 0.002 µM; in series [9] it was 1.5 µM; in series [10], 0.4 µM; in series [11], 2 µM.
Consider `COc1ccc(C(=O)CSc2nc(Cc3c(F)cccc3Cl)c(C)c(=O)[nH]2)cc1`, for which the EC50 in series [1] is 0.2 µM; in [5], > 12 µM; in [6] it was 1.57 µM; in [8], > 12 µM. The half-maximal cytotoxic concentration (CC50) in [2] is > 12 µM. In addition, in [14], the “Ratio EC50” value was 8. Besides, the selectivity ratio in [3] was > 60. Besides, the results for the Ratio in series [4], in series [12] and in [13] were 67, 1390 and 150, respectively. Besides, the ID50 was 0.018 µM in [7], 25 µM in series [9], 1.2 µM in series [10] and 2.7 µM in series [11].
For `CCc1c(Cc2c(Cl)cccc2Cl)nc(SCC(=O)c2ccc(OC)cc2)[nH]c1=O`, the EC50 in [1] was 3.3 µM; in series [5], > 54 µM; in series [6], 24.1 µM; in series [8] it was > 54 µM. The half-maximal cytotoxic concentration (CC50) in series [2] is > 54 µM. Moreover, the “Ratio EC50” value in [14] is recorded as 7. The selectivity ratio in series [3] is > 16. Also, the Ratio came out at 6 in series [4], 105 in series [12] and 21 in [13]. Further, the ID50 came to 0.023 µM in series [7], 2.42 µM in [9], 0.14 µM in series [10] and 0.48 µM in [11].
Regarding `CC(C)c1c(Cc2c(F)cccc2F)nc(SCC(=O)c2ccc(F)cc2)[nH]c1=O`, the EC50 was 0.005 µM in series [1], > 58 µM in series [5], 0.18 µM in series [6] and > 58 µM in series [8]. Moreover, the CC50 in [2] is > 58 µM. Moreover, the “Ratio EC50” value in [14] worked out at 36. Further, in series [3], the selectivity ratio was > 11600. The ID50 in series [7] was 0.082 µM; in series [9], 5.7 µM; in series [10], > 40 µM; in [11], 5.82 µM. Moreover, the Ratio came out at 70 in series [12] and 71 in [13].
Take `Cc1c(Cc2c(Cl)cccc2Cl)nc(SCC(=O)c2ccc(F)cc2)[nH]c1=O`: the EC50 in [1] was 0.046 µM; in [5], > 57 µM; in series [6] it was > 57 µM; in series [8] it was > 57 µM. Moreover, the 50% cytotoxic concentration (CC50) in series [2] was > 57 µM. In addition, the selectivity ratio in [3] was > 1240. The results for the Ratio in series [4] and in series [12] were 4 and 56, respectively. Also, the ID50 in series [7] is 0.19 µM; in series [9], 10.7 µM; in series [10], 0.8 µM; in series [11], > 40 µM.
Turning to `COc1ccc(C(=O)CSc2nc(Cc3c(F)cccc3F)c(C)c(=O)[nH]2)cc1`, the EC50 in series [1] was 0.048 µM; in series [5], > 60 µM; in series [6], 0.65 µM; in [8] it was > 60 µM. For the same compound, in series [2], the CC50 was > 60 µM. Besides, the “Ratio EC50” value in series [14] was determined as 13. In series [3], the selectivity ratio is > 1250. Besides, the Ratio in [4] came to 4; in series [13] it was 87. Further, the ID50 is 0.26 µM in series [7], > 40 µM in [9], 1.17 µM in [10] and 22.7 µM in series [11].
Consider `O=C(CSc1nc(Cc2c(F)cccc2Cl)cc(=O)[nH]1)c1ccc(F)cc1`, for which the EC50 in series [1] was 0.29 µM; in [5] it was > 61 µM; in series [6], 13.9 µM; in [8], > 61 µM. The CC50 in [2] was > 61 µM. The “Ratio EC50” value in [14] amounted to 48. In addition, the selectivity ratio in series [3] is > 210. Besides, the Ratio in series [4] was found to be 10; in series [13] it was 22. Besides, the ID50 in series [7] was 0.93 µM; in series [9], > 40 µM; in series [10], 9.2 µM; in [11] it was 20.7 µM.
For `CCC(C)c1c(Cc2c(F)cccc2Cl)nc(SCC(=O)c2ccc(OC)cc2)[nH]c1=O` (stereo not given), the EC50 in series [1] is 0.006 µM; in series [5], > 40 µM; in series [6] it was > 40 µM; in [8] it was > 40 µM. The compound further gave a CC50 in [2] of 40 µM. The selectivity ratio in series [3] was > 6670. For the same compound, the Ratio worked out at 1130 in [4], 3910 in [12] and 84 in series [13]. The ID50 in [7] is 0.007 µM; in series [9], 27.4 µM; in series [10], 7.9 µM; in series [11] it was 0.59 µM.
In the case of `CCC(C)c1c(Cc2c(F)cccc2Cl)nc(SCC(=O)c2ccc(F)cc2)[nH]c1=O` (stereo not given), the EC50 in [1] is 0.017 µM; in series [5], > 54 µM; in series [6], 0.86 µM; in series [8], > 54 µM. Also, the CC50 in [2] is > 54 µM. In [14], the “Ratio EC50” value stood at 51. The selectivity ratio in [3] is > 3180. Also, the ID50 in series [7] was 0.024 µM; in [9] it was 32.7 µM; in series [10], > 40 µM; in [11], > 40 µM. Besides, the Ratio in series [12] amounted to 1360.
For the compound `O=C(CSc1nc(Cc2c(Cl)cccc2Cl)cc(=O)[nH]1)c1ccccc1`, the concentration giving a half-maximal response (EC50) is 1.78 µM in series [1], > 12 µM in [5], > 12 µM in [6] and > 12 µM in series [8]. The CC50 in series [2] is > 12 µM. For the same compound, the selectivity ratio in series [3] is > 7. The results for the Ratio in series [4], in series [12] and in series [13] were 22, 917 and 308, respectively. The ID50 was 0.012 µM in series [7], 11 µM in series [9], 0.26 µM in series [10] and 3.7 µM in [11].
Consider `COc1ccc(C(=O)CSc2nc(Cc3c(F)cccc3Cl)cc(=O)[nH]2)cc1`, for which the EC50 was 1.55 µM in [1], > 12 µM in series [5], > 12 µM in [6] and > 12 µM in series [8]. For the same compound, in [2], the CC50 is > 12 µM. The selectivity ratio in [3] was > 8. For the same compound, the ID50 was 0.014 µM in series [7], 0.5 µM in [9], > 40 µM in series [10] and 3.4 µM in series [11]. Further, the Ratio is 36 in series [12] and 243 in [13].
Regarding `O=C(CSc1nc(Cc2c(Cl)cccc2Cl)cc(=O)[nH]1)c1ccc(F)cc1`, the EC50 was 0.78 µM in [1], > 59 µM in series [5], > 59 µM in series [6] and > 59 µM in series [8]. The half-maximal cytotoxic concentration (CC50) in series [2] is > 59 µM. Besides, the selectivity ratio in [3] is > 76. Also, the Ratio in [4] came out at 46; in series [12] it was 124; in series [13], 46. In addition, the ID50 turned out to be 0.21 µM in series [7], 26.1 µM in series [9], 9.7 µM in [10] and 9.7 µM in series [11].
